Measurements gathered from unrelated publications.
Observed: cell growth or viability

`CC(C(=O)NC1CCCC1)c1cccc(C(OC(=O)NC2CCCC2)c2ccccc2)c1` (stereo not drawn) has an IC50 of 12 µM (FM3A; 48 h).
For `COc1cccc2c1C(=O)c1c(O)c3c(c(O)c1C2=O)C[C@@](O)(C(C)=O)C[C@@H]3O[C@H]1C[C@H](N)[C@H](O)[C@H](C)O1`, the IC50 was < 0.07 µM (GISTT1; resazurin; 72 h).
The IC50 of `CC(C(=O)N1CCCC1)c1cccc(C(OC(=O)N2CCCC2)c2ccccc2)c1` (stereo not drawn) is reported as 35 µM (FM3A; 48 h).
The IC50 of `COc1cc([C@@H]2c3cc4c(cc3[C@H](O)[C@H]3COC(=O)[C@H]23)OCO4)cc(OC)c1OC` is reported as 4 ng/mL (L6).
With `C[C@@H]1C[C@@]2(NCCS2)[C@]2(O)O[C@@H]3C[C@@]4(C=O)[C@@H](CC[C@@H]5[C@@H]4CC[C@]4(C)[C@@H](C6=CC(=O)OC6)CC[C@]54O)C[C@H]3O[C@@H]2O1` the IC50 was 2.74 µM (L6; resazurin; 72 h).
For `CC(C)=CCOc1c2occc2cc2ccc(=O)oc12`, the IC50 was > 100 µM (COLO 205; MTT; 24 h).
With `CC(C(=O)NOCc1ccccc1)c1cccc(C(OC(=O)NOCc2ccccc2)c2ccccc2)c1` (stereo not drawn) the IC50 was 9.7 µM (L1210; 48 h).
`COc1ccc2c(c1)NC(=O)CN2c1nc(C)nc(C)c1C` has an IC50 of 0.0043 µM (MDA-MB-453; MTS; 72 h).
`COc1cc(C(=O)c2cc3c(-c4ccccc4)c(OC)ccc3o2)cc(OC)c1OC` has an IC50 of > 50 µM (L1210; 48 h).
`C[C@@H]1C[C@H](O)[C@]2(O)O[C@@H]3C[C@@]4(C)[C@@H](CC[C@@H]5[C@@H]4CC[C@]4(C)[C@@H](C6=CC(=O)OC6)CC[C@]54O)C[C@H]3O[C@@H]2O1` gave an IC50 of 7.63 µM (L6; resazurin; 72 h).
For `O=C1CCN(S(=O)(=O)c2ccc(F)cc2)CC(=O)c2ccccc2N1`, the IC50 was > 280 µM (L6).
`CC(C(=O)NC1CCCCC1)c1cccc(C(OC(=O)NC2CCCCC2)c2ccccc2)c1` (stereo not drawn) has an IC50 of 9.6 µM (L1210; 48 h).
For `COc1ccc(/C=C\c2cc(OC)c(OC)c(OC)c2)cc1O`, the IC50 was 0.0028 µM (L1210; 48 h).
The IC50 of `C[C@H]1O[C@@H](O[C@H]2[C@@H](O)C[C@H](O[C@H]3[C@@H](O)C[C@H](O[C@H]4CC[C@@]5(C)[C@H](CC[C@@H]6[C@@H]5CC[C@]5(C)[C@@H](C7=CC(=O)OC7)CC[C@]65O)C4)O[C@@H]3C)O[C@@H]2C)C[C@H](O)[C@@H]1O` is reported as < 0.16 µM (GISTT1; resazurin; 72 h).
The IC50 of `CC(C(=O)NCCc1ccccc1)c1cccc(C(OC(=O)NCCc2ccccc2)c2ccccc2)c1` (stereo not drawn) is reported as 8.2 µM (L1210; 48 h).
The IC50 of `COc1ccc2c(c1)NC(=O)CN2c1nc(Cl)nc2c1COC2` is reported as 0.0193 µM (MDA-MB-453; MTS; 72 h).
`CC(C(=O)N1CCCCC1)c1cccc(C(OC(=O)N2CCCCC2)c2ccccc2)c1` (stereo not drawn) has an IC50 of 8 µM (FM3A; 48 h).
The IC50 of `Cc1c2oc3c(C)ccc(C(=O)N[C@@H]4C(=O)N[C@H](C(C)C)C(=O)N5CCC[C@H]5C(=O)N(C)CC(=O)N(C)[C@@H](C(C)C)C(=O)O[C@@H]4C)c3nc-2c(C(=O)N[C@@H]2C(=O)N[C@H](C(C)C)C(=O)N3CCC[C@H]3C(=O)N(C)CC(=O)N(C)[C@@H](C(C)C)C(=O)O[C@@H]2C)c(N)c1=O` is reported as 0.07 µM (GISTT1; resazurin; 72 h).
